{
  "source": "paper PMC8897208",
  "about": "(Acta Pharmaceutica Sinica. B, 2021)",
  "target": "T1, HDAC6 (Homo sapiens, UniProt Q9UBN7)",
  "T1 sequence (Q9UBN7 1-1215)": "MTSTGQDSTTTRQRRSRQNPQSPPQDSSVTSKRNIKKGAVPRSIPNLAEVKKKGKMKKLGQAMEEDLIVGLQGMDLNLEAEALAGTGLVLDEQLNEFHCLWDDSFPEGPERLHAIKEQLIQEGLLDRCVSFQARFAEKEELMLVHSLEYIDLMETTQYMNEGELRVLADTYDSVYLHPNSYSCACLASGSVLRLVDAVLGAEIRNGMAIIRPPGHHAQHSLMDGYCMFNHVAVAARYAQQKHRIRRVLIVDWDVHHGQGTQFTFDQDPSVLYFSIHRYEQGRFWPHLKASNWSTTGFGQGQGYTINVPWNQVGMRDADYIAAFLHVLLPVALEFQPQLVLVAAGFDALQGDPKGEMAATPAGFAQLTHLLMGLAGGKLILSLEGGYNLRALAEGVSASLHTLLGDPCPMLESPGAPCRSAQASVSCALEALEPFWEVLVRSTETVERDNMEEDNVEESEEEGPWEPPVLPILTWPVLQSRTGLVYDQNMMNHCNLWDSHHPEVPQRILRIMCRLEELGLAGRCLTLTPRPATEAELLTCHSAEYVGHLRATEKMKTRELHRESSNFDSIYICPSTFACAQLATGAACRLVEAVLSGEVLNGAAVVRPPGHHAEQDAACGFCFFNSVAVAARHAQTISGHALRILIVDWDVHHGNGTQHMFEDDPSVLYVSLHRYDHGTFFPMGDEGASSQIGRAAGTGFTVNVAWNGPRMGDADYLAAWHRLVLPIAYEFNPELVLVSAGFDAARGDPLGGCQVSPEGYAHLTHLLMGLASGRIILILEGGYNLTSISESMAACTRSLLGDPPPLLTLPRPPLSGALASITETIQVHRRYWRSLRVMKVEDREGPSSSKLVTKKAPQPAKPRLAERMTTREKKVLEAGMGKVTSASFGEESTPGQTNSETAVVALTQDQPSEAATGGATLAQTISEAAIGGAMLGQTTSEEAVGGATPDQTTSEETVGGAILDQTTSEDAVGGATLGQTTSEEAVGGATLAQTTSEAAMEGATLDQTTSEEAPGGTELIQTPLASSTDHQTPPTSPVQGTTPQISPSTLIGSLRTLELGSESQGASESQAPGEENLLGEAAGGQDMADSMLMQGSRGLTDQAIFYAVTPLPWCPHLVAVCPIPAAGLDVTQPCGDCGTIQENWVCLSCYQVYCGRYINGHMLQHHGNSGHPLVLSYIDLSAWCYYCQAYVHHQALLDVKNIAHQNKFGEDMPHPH",
  "assay": "HDACs selectivity assay",
  "format": "biochemical",
  "in_short": "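Enzyme selectivity panel was run by an outside contract lab to its standard assay protocols. IC50 values came from dose–response fitting of the data points. Each experiment was done independently at least three times.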",
  "data": [
    {"smiles": "Nc1nonc1-n1cc(C(=O)N/N=C/c2cc(Cl)cc(C(F)(F)F)c2)nn1", "note": "[JYQ-42]", "values": [
      {"measurement": "IC50", "value": "> 100", "unit": "µM"}
    ]}
  ]
}
